Values after ≈ are worked out from the molar mass of the structure shown.
Tests used:
[1] = tested on: Staphylococcus aureus; experiment: Antibiofilm activity against methicillin-resistant Staphylococcus aureus isolate 2 assessed as biofilm eradication incubated for 24 hrs by CBD assay; format: functional; settings: for MBC: Staphylococcus aureus, isolate 2, 24 h
Method in brief: (§1)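 Calgary Biofilm Device: pegs inoculated with mid-log culture diluted 1,000-fold in TSB + 0.5% glucose, 24 h 37 °C; washed pegs challenged with 2-fold dilutions 24 h 37 °C; pegs moved to fresh TSBG 24 h; MBEC = lowest concentration leaving no turbidity; 2–6 independent experiments.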

[2] = tested on: Enterococcus faecium; experiment: Antibacterial activity against vancomycin-resistant Enterococcus faecium ATCC 700221 incubated for 16 to 18 hrs by broth microdilution method; format: functional
[3] = Induction of hemolysis in human RBC at 200 uM incubated for 1 hr; format: cell-based, Erythrocyte; settings: red blood cells, read-out: Activity
Method in brief: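 Human RBCs (EDTA), washed three times in Tris-buffered saline pH 7.2; 2% hRBC with compound at final 200 µM, 1 h 37 °C; supernatant OD405; % hemolysis relative to DMSO (0%) and Triton X (100%).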

[4] = tested on: Staphylococcus epidermidis; experiment: Antibacterial activity against methicillin-resistant Staphylococcus epidermidis ATCC 35984 assessed as biofilm eradication incubated for 24 hrs by CBD assay; format: functional; settings: for MBC: Staphylococcus epidermidis, ATCC 35984, 24 h; method in brief: as §1
[5] = tested on: Enterococcus faecium; experiment: Antibiofilm activity against […]-resistant Enterococcus faecium ATCC 700221 assessed as biofilm eradication incubated for 24 hrs by CBD assay; format: functional; settings: for MBC: Enterococcus faecium, ATCC 700221, 24 h; method in brief: as §1
[6] = tested on: Staphylococcus aureus; experiment: Antibiofilm activity against methicillin-resistant Staphylococcus aureus BAA-1707 assessed as biofilm eradication incubated for 24 hrs by CBD assay; format: functional; settings: for MBC: Staphylococcus aureus, BAA-1707, 24 h; method in brief: as §1
[7] = tested on: Staphylococcus epidermidis; experiment: Antibacterial activity against Staphylococcus epidermidis ATCC 12228 incubated for 16 to 18 hrs by broth microdilution method; format: functional
[8] = tested on: Staphylococcus aureus; experiment: Antibacterial activity against methicillin-resistant Staphylococcus aureus clinical isolate 2 incubated for 16 to 18 hrs by broth microdilution method; format: functional
[9] = tested on: Staphylococcus epidermidis; experiment: Antibacterial activity against methicillin-resistant Staphylococcus epidermidis ATCC 35984 incubated for 16 to 18 hrs by broth microdilution method; format: functional
[10] = tested on: Staphylococcus aureus; experiment: Antibacterial activity against methicillin-resistant Staphylococcus aureus BAA-44 incubated for 16 to 18 hrs by broth microdilution method; format: functional
[11] = tested on: Staphylococcus aureus; experiment: Antibacterial activity against methicillin-resistant Staphylococcus aureus BAA-1707 incubated for 16 to 18 hrs by broth microdilution method; format: functional
[12] = tested on: HeLa; experiment: Cytotoxicity against human HeLa cells after 24 hrs by LDH release assay; format: cell-based
Method in brief: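 HeLa in DMEM + 10% FBS, 37 °C 5% CO2, at 70–80% confluence treated with 25, 50, 100 µM for 24 h; DMSO vehicle; Triton X-100 2% v/v max-LDH control, medium-only negative; supernatant with LDH reaction mix 30 min room temperature, stopped, absorbance 490 nm.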

[13] = tested on: Mycobacterium tuberculosis; experiment: Antibacterial activity against Mycobacterium tuberculosis H37Ra ATCC 25177 after 7 days by two-fold serial dilution method; format: functional; settings: H37Ra ATCC 25177, 168 h

SMILES	MBEC [1]	MBC [1]	MIC [2]	hemolysis at 1 h, 200 µM [3]	MBEC [4]	MBC [4]	MBEC [5]	MBC [5]	MBEC [6]	MBC [6]	MIC [7]	MIC [8]	MIC [9]	MIC [10]	MIC [11]	IC50 [12]	MIC [13]
Oc1c(I)cc(Br)c2nc3ccccc3nc12	250 µM	46.9 µM (≈ 18.8 µg/mL)	6.25 µM (≈ 2.51 µg/mL)	–	–	–	–	–	–	–	–	–	–	–	–	–	–
O=C(O)CN(CCN(CC(=O)O)CC(=O)O)CC(=O)O [EDETIC ACID]	>2000 µM	2000 µM (≈ 584 µg/mL)	–	3%	>2000 µM	1000 µM (≈ 292 µg/mL)	–	–	–	–	–	–	–	–	–	–	–
CN[C@@H](CC(C)C)C(=O)N[C@H]1C(=O)N[C@@H](CC(N)=O)C(=O)N[C@H]2C(=O)N[C@H]3C(=O)N[C@H](C(=O)N[C@@H](C(=O)O)c4cc(O)cc(O)c4-c4cc3ccc4O)[C@H](O)c3ccc(c(Cl)c3)Oc3cc2cc(c3O[C@H]2O[C@@H](CO)[C@H](O)[C@@H](O)[C@@H]2O[C@@H]2C[C@@](C)(N)[C@@H](O)[C@@H](C)O2)Oc2ccc(cc2Cl)[C@H]1O	>2000 µM	3 µM (≈ 4.35 µg/mL)	> 100 µM	≤ 1%	>2000 µM	3 µM (≈ 4.35 µg/mL)	150 µM	> 200 µM	>2000 µM	3.9 µM (≈ 5.65 µg/mL)	1.17 µM (≈ 1.7 µg/mL)	–	–	–	–	–	–
C=CCc1cc(Br)c2nc3ccccc3nc2c1O	–	–	> 100 µM	–	–	–	–	–	–	–	> 100 µM	> 100 µM	–	–	–	–	–
COc1cccc2nc3cc(Cl)c(Cl)cc3nc12	–	–	> 100 µM	–	–	–	–	–	–	–	> 100 µM	> 100 µM	> 100 µM	–	–	–	–
Oc1c(Br)cc(Br)c2nccnc12	>2000 µM	1500 µM (≈ 456 µg/mL)	100 µM (≈ 30.4 µg/mL)	1.8%	–	–	–	–	–	–	18.8 µM (≈ 5.71 µg/mL)	25 µM (≈ 7.6 µg/mL)	18.8 µM (≈ 5.71 µg/mL)	12.5 µM (≈ 3.8 µg/mL)	6.25 µM (≈ 1.9 µg/mL)	> 100 µM	–
Oc1c(Br)cc(Cl)c2nc3ccccc3nc12	375 µM	46.9 µM (≈ 14.5 µg/mL)	6.25 µM (≈ 1.93 µg/mL)	≤ 1%	46.9 µM	11.7 µM (≈ 3.62 µg/mL)	3.9 µM	7.8 µM (≈ 2.41 µg/mL)	–	–	–	1.56 µM (≈ 0.483 µg/mL)	1.56 µM (≈ 0.483 µg/mL)	1.56 µM (≈ 0.483 µg/mL)	–	> 100 µM	–
Oc1c(Cl)cc(Br)c2nc3ccccc3nc12	>1000 µM	62.5 µM (≈ 19.3 µg/mL)	6.25 µM (≈ 1.93 µg/mL)	≤ 1%	375 µM	31.3 µM (≈ 9.69 µg/mL)	11.7 µM	11.7 µM (≈ 3.62 µg/mL)	–	–	3.13 µM (≈ 0.969 µg/mL)	–	1.56 µM (≈ 0.483 µg/mL)	3.13 µM (≈ 0.969 µg/mL)	–	> 100 µM	–
CC(=O)N[C@@H](CS)C(=O)O [ACETYLCYSTEINE]	>2000 µM	> 2000 µM	–	–	>2000 µM	> 2000 µM	>2000 µM	> 2000 µM	–	–	–	–	–	–	–	–	–
N#CC(C#N)=NNc1cccc(Cl)c1 [CARBONYL CYANIDE M-CHLOROPHENYLHYDRAZONE]	1000 µM	31.3 µM (≈ 6.4 µg/mL)	–	3.5%	93.8 µM	31.3 µM (≈ 6.4 µg/mL)	–	–	–	–	–	–	–	–	–	–	–
Oc1c(I)cc(I)c2nccnc12	>2000 µM	> 2000 µM	12.5 µM (≈ 4.97 µg/mL)	≤ 1%	>1000 µM	750 µM (≈ 298 µg/mL)	–	–	–	–	6.25 µM (≈ 2.49 µg/mL)	3.13 µM (≈ 1.25 µg/mL)	3.13 µM (≈ 1.25 µg/mL)	1.56 µM (≈ 0.621 µg/mL)	1.56 µM (≈ 0.621 µg/mL)	–	–
CN[C@@H]1[C@H](O[C@H]2[C@H](O[C@H]3[C@H](O)[C@@H](O)[C@H](N=C(N)N)[C@@H](O)[C@@H]3N=C(N)N)O[C@@H](C)[C@]2(O)C=O)O[C@@H](CO)[C@H](O)[C@H]1O [STREPTOMYCIN]	–	–	–	–	–	–	–	–	–	–	–	–	–	–	–	–	1.32 µM (≈ 0.768 µg/mL)
Cc1nc2c(Br)cc(Br)c(O)c2nc1C	1500 µM	125 µM (≈ 41.5 µg/mL)	25 µM (≈ 8.3 µg/mL)	≤ 1%	–	–	–	–	–	–	12.5 µM (≈ 4.15 µg/mL)	–	–	6.25 µM (≈ 2.07 µg/mL)	–	–	–
Oc1c(Br)cc(Br)c2nc3ccc(Br)cc3nc12	25 µM	50 µM (≈ 21.6 µg/mL)	0.78 µM (≈ 0.338 µg/mL)	2.1%	–	–	–	–	12.5 µM	12.5 µM (≈ 5.41 µg/mL)	3.13 µM (≈ 1.35 µg/mL)	–	3.13 µM (≈ 1.35 µg/mL)	–	0.2 µM (≈ 0.0866 µg/mL)	–	–
